Measurements from ChEMBL document CHEMBL2375308, “Synthesis and selected immunological properties of substituted quino[3,2-b]benzo[1,4]thiazines” (Eur J Med Chem, 2013).

Legend:
PBMC [1] = test: Inhibition of LPS-induced TNFalpha production in human PBMC at 25 ug/mL after overnight incubation relative to DMSO-treated control; type: functional
In short: (§1)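 Single-donor venous blood diluted 10× in RPMI-1640, 1 mL aliquots, stimulated with LPS (E. coli O111:B4). Compounds added at […]; corresponding DMSO dilutions as controls. Overnight incubation, supernatants frozen at −20 °C, TNF-α measured by biological assay; percentage inhibition versus DMSO control.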

PBMC [2] = test: Inhibition of LPS-induced TNFalpha production in human PBMC at 5 ug/mL after overnight incubation relative to DMSO-treated control; type: functional; in short: as §1
PBMC [3] = test: Antiproliferative activity against PHA-stimulated human PBMC at 50 ug/mL after 4 days by MTT assay relative to DMSO-treated control; type: functional
In short: (§2)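 PBMC from one donor's heparinized blood, Ficoll gradient isolated, in RPMI-1640 with 10% FCS; 2 × 10⁵ cells/well. PHA added at […]; compounds from DMSO stock (10 mg/mL) diluted in medium; matching DMSO dilutions as control. Four-day culture, proliferation read by MTT colorimetry; percentage inhibition versus control.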

PBMC [4] = test: Antiproliferative activity against PHA-stimulated human PBMC at 10 ug/mL after 4 days by MTT assay relative to DMSO-treated control; type: functional; in short: as §2
PBMC [5] = test: Cytotoxicity against human PBMC cells at 10 ug/mL after 24 hrs by MTT assay relative to DMSO-treated control; type: cell-based
In short: (§3)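 Ficoll-isolated PBMC ([…]) in supplemented RPMI-1640, 2 × 10⁵/well, cultured 24 h with the preparations at the indicated concentrations; compounds dissolved in DMSO (10 mg/mL stock) and diluted in medium.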

PBMC [6] = test: Cytotoxicity against human PBMC cells at 50 ug/mL after 24 hrs by MTT assay relative to DMSO-treated control; type: cell-based; in short: as §3

Cc1ccc(S(=O)(=O)NCCCN2c3ccccc3Sc3cc4ccccc4nc32)cc1
inhibition at 25 µg/mL (PBMC [1]): 15.6% | inhibition at 5 µg/mL (PBMC [2]): 3.8% | Activity (PBMC [3]): -0.8% | Activity (PBMC [4]): 6.6% | Activity (PBMC [5]): Non-toxic | Activity (PBMC [6]): Non-toxic

CSc1ccc2c(c1)Sc1cc3ccccc3nc1N2CCCCNS(=O)(=O)c1ccc(C)cc1
inhibition at 25 µg/mL (PBMC [1]): 37.5% | inhibition at 5 µg/mL (PBMC [2]): 70.4% | Activity (PBMC [3]): -34.7% | Activity (PBMC [4]): -5% | Activity (PBMC [5]): Non-toxic | Activity (PBMC [6]): Non-toxic

CSc1ccc2c(c1)Sc1cc3ccccc3nc1N2CCCCNS(C)(=O)=O
inhibition at 25 µg/mL (PBMC [1]): 13.2% | inhibition at 5 µg/mL (PBMC [2]): 72.8% | Activity (PBMC [3]): 62.7% | Activity (PBMC [4]): 53.3% | Activity (PBMC [5]): Non-toxic | Activity (PBMC [6]): Non-toxic

CCOC(=O)NCCCCN1c2ccccc2Sc2cc3ccccc3nc21
inhibition at 25 µg/mL (PBMC [1]): 12.3% | inhibition at 5 µg/mL (PBMC [2]): 0.2% | Activity (PBMC [3]): 83.7% | Activity (PBMC [4]): 73.9% | Activity (PBMC [5]): Non-toxic | Activity (PBMC [6]): Non-toxic

Cc1ccc(S(=O)(=O)NCCCCN2c3ccccc3Sc3cc4ccccc4nc32)cc1
inhibition at 25 µg/mL (PBMC [1]): 12.5% | inhibition at 5 µg/mL (PBMC [2]): 15.8% | Activity (PBMC [3]): 2.4% | Activity (PBMC [4]): 3.3% | Activity (PBMC [5]): Non-toxic | Activity (PBMC [6]): Non-toxic

FC(F)(F)c1ccc2c(c1)Sc1cc3ccccc3nc1N2
inhibition at 25 µg/mL (PBMC [1]): -5.6% | inhibition at 5 µg/mL (PBMC [2]): 51.1% | Activity (PBMC [3]): 61% | Activity (PBMC [4]): 24.9% | Activity (PBMC [5]): Non-toxic | Activity (PBMC [6]): Non-toxic

FC(F)(F)c1ccc2c(c1)Nc1nc3ccccc3cc1S2
inhibition at 25 µg/mL (PBMC [1]): 48.8% | inhibition at 5 µg/mL (PBMC [2]): 72.3% | Activity (PBMC [3]): 0.3% | Activity (PBMC [4]): 21.7% | Activity (PBMC [5]): Non-toxic | Activity (PBMC [6]): 21.5%

Clc1ccc2c(c1)Sc1cc3ccccc3nc1N2CCN1CCCCC1
inhibition at 25 µg/mL (PBMC [1]): 56.7% | inhibition at 5 µg/mL (PBMC [2]): -70.5% | Activity (PBMC [3]): 98.2% | Activity (PBMC [4]): 96.3% | Activity (PBMC [5]): 19.2% | Activity (PBMC [6]): 83.8%

CC(=O)NCCCN1c2ccccc2Sc2cc3ccccc3nc21
inhibition at 25 µg/mL (PBMC [1]): 32.2% | inhibition at 5 µg/mL (PBMC [2]): -0.4% | Activity (PBMC [3]): 92.4% | Activity (PBMC [4]): 68.7% | Activity (PBMC [5]): Non-toxic | Activity (PBMC [6]): 91.9%

Brc1ccc2c(c1)Sc1cc3ccccc3nc1N2
inhibition at 25 µg/mL (PBMC [1]): 10.1% | inhibition at 5 µg/mL (PBMC [2]): 16.2% | Activity (PBMC [3]): 19% | Activity (PBMC [4]): -9.7% | Activity (PBMC [5]): Non-toxic | Activity (PBMC [6]): Non-toxic

CSc1ccc2c(c1)Sc1cc3ccccc3nc1N2
inhibition at 25 µg/mL (PBMC [1]): 19.2% | inhibition at 5 µg/mL (PBMC [2]): 22.5% | Activity (PBMC [3]): 2.9% | Activity (PBMC [4]): 0% | Activity (PBMC [5]): Non-toxic | Activity (PBMC [6]): Non-toxic

Fc1ccc2c(c1)Sc1cc3ccccc3nc1N2
Activity (PBMC [4]): 100% | Activity (PBMC [5]): 50%

Cc1ccc2c(c1)Sc1cc3ccccc3nc1N2
inhibition at 25 µg/mL (PBMC [1]): 66.6% | inhibition at 5 µg/mL (PBMC [2]): 54.1% | Activity (PBMC [3]): -6.2% | Activity (PBMC [4]): -17.9% | Activity (PBMC [5]): 2.4% | Activity (PBMC [6]): 15.4%

CS(=O)(=O)NCCCN1c2ccccc2Sc2cc3ccccc3nc21
inhibition at 25 µg/mL (PBMC [1]): 60.6% | inhibition at 5 µg/mL (PBMC [2]): 8.1% | Activity (PBMC [3]): 74.6% | Activity (PBMC [4]): 36.6% | Activity (PBMC [5]): Non-toxic | Activity (PBMC [6]): Non-toxic

CCOC(=O)NCCCN1c2ccccc2Sc2cc3ccccc3nc21
inhibition at 25 µg/mL (PBMC [1]): 14.1% | inhibition at 5 µg/mL (PBMC [2]): 7.7% | Activity (PBMC [3]): 88.4% | Activity (PBMC [4]): 69.7% | Activity (PBMC [5]): Non-toxic | Activity (PBMC [6]): Non-toxic

Clc1ccc2c(c1)Sc1cc3ccccc3nc1N2
inhibition at 25 µg/mL (PBMC [1]): 9.6% | inhibition at 5 µg/mL (PBMC [2]): 2% | Activity (PBMC [3]): 5.7% | Activity (PBMC [4]): -0.3% | Activity (PBMC [5]): Non-toxic | Activity (PBMC [6]): Non-toxic

O=C(NCCCl)NCCCCN1c2ccc(Cl)cc2Sc2cc3ccccc3nc21
inhibition at 25 µg/mL (PBMC [1]): 56% | inhibition at 5 µg/mL (PBMC [2]): 54.8% | Activity (PBMC [3]): 94.6% | Activity (PBMC [4]): 98.4% | Activity (PBMC [5]): 19.2% | Activity (PBMC [6]): 86.3%

CN1CCCCC1CCN1c2ccccc2Sc2cc3ccccc3nc21 (centres undefined)
inhibition at 25 µg/mL (PBMC [1]): 62.4% | inhibition at 5 µg/mL (PBMC [2]): 49.1% | Activity (PBMC [3]): 39.8% | Activity (PBMC [4]): -23.5% | Activity (PBMC [5]): Non-toxic | Activity (PBMC [6]): 4.5%

CCOC(=O)NCCCCN1c2ccc(SC)cc2Sc2cc3ccccc3nc21
inhibition at 25 µg/mL (PBMC [1]): 33.1% | inhibition at 5 µg/mL (PBMC [2]): 50.9% | Activity (PBMC [3]): 27.8% | Activity (PBMC [4]): 44.3% | Activity (PBMC [5]): Non-toxic | Activity (PBMC [6]): Non-toxic

CCOC(=O)NCCCN1c2ccc(Cl)cc2Sc2cc3ccccc3nc21
inhibition at 25 µg/mL (PBMC [1]): 31.7% | inhibition at 5 µg/mL (PBMC [2]): 10.3% | Activity (PBMC [3]): 60.4% | Activity (PBMC [4]): 45% | Activity (PBMC [5]): Non-toxic | Activity (PBMC [6]): Non-toxic

CSc1ccc2c(c1)Sc1cc3ccccc3nc1N2CCCNC(C)=O
inhibition at 25 µg/mL (PBMC [1]): 64.5% | inhibition at 5 µg/mL (PBMC [2]): 71.7% | Activity (PBMC [3]): 68.8% | Activity (PBMC [4]): 72.5% | Activity (PBMC [5]): Non-toxic | Activity (PBMC [6]): Non-toxic

Clc1cccc2c1Sc1cc3ccccc3nc1N2
inhibition at 25 µg/mL (PBMC [1]): 4.6% | inhibition at 5 µg/mL (PBMC [2]): 17% | Activity (PBMC [3]): 10.8% | Activity (PBMC [4]): 10.7% | Activity (PBMC [5]): Non-toxic | Activity (PBMC [6]): 13%

CS(=O)(=O)NCCCCN1c2ccccc2Sc2cc3ccccc3nc21
inhibition at 25 µg/mL (PBMC [1]): 42.3% | inhibition at 5 µg/mL (PBMC [2]): 14% | Activity (PBMC [3]): 94.3% | Activity (PBMC [4]): 42.3% | Activity (PBMC [5]): Non-toxic | Activity (PBMC [6]): Non-toxic

CSc1ccc2c(c1)Sc1cc3ccccc3nc1N2CCCCNC(C)=O
inhibition at 25 µg/mL (PBMC [1]): 60.4% | inhibition at 5 µg/mL (PBMC [2]): 46.8% | Activity (PBMC [3]): 42% | Activity (PBMC [4]): 54.7% | Activity (PBMC [5]): Non-toxic | Activity (PBMC [6]): 7.9%

CC(=O)NCCCN1c2ccc(Cl)cc2Sc2cc3ccccc3nc21
inhibition at 25 µg/mL (PBMC [1]): 60.6% | inhibition at 5 µg/mL (PBMC [2]): 11.4% | Activity (PBMC [3]): 58.3% | Activity (PBMC [4]): 50.8% | Activity (PBMC [5]): Non-toxic | Activity (PBMC [6]): Non-toxic

c1ccc2c(c1)Nc1nc3ccccc3cc1S2
inhibition at 25 µg/mL (PBMC [1]): 16.1% | inhibition at 5 µg/mL (PBMC [2]): 25.6% | Activity (PBMC [3]): 14.4% | Activity (PBMC [4]): 7.1% | Activity (PBMC [5]): Non-toxic | Activity (PBMC [6]): Non-toxic

O=C(NCCCl)NCCCCN1c2ccccc2Sc2cc3ccccc3nc21
inhibition at 25 µg/mL (PBMC [1]): 4.3% | inhibition at 5 µg/mL (PBMC [2]): -1.8% | Activity (PBMC [3]): 88.7% | Activity (PBMC [4]): 16.6% | Activity (PBMC [5]): 7.9% | Activity (PBMC [6]): Non-toxic

CS(=O)(=O)NCCCN1c2ccc(Cl)cc2Sc2cc3ccccc3nc21
inhibition at 25 µg/mL (PBMC [1]): 30.5% | inhibition at 5 µg/mL (PBMC [2]): 1.2% | Activity (PBMC [3]): 74.4% | Activity (PBMC [4]): 73.4% | Activity (PBMC [5]): Non-toxic | Activity (PBMC [6]): Non-toxic
